Results as given in paper PMC3866226 (Molecular pharmaceutics, 2013).
Values joined by “and” are separate entries in the source; they are usually repeats but may differ in a detail not shown here. Identical values can stand only once. “Also recorded” adds a separate entry of the source. Bridge positions count the residues as written; N and C are the ends. Square brackets hold non-standard residues; d marks the D form. Peptide text beside a SMILES is read from it.

Key:
[1] = tested on: B16/F1 melanoma cells; assay: Cellular internalization; format: cell-based, murine; settings: after 20 min of incubation at 25 °C, acid wash pH 4.5, n=3
Outline: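 Cells at 2.5×10^5/well were grown overnight at 37 °C and washed with binding medium (MEM, 25 mM HEPES pH 7.4, 0.2% BSA, 0.3 mM 1,10-phenanthroline). They were incubated at 25 °C with ~200,000 cpm HPLC-purified radiopeptide for 20–120 min (n=3). Membrane-bound activity was stripped with 40 mM sodium acetate pH 4.5/0.9% NaCl/0.2% BSA. Cells were lysed in 1 N NaOH for 5 min; both fractions were gamma-counted.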

[2] = tested on: B16/F1 melanoma cells; assay: Cellular efflux; format: cell-based, murine; settings: loaded 2 h at 25 °C, then 2 h of incubation in the culture medium
Outline: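 B16/F1 cells were seeded at 2.5×10^5/well and grown overnight at 37 °C. They were loaded with radiopeptide for 2 h at 25 °C and rinsed twice with ice-cold PBS. Release into culture medium was then monitored. At 20, 40, 60, 90 and 120 min, surface-bound and intracellular radioactivity were collected separately and gamma-counted.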

[3] = Biodistribution in B16/F1 melanoma-bearing C57 mice; format: in vivo, mouse; settings: female, C57, mouse, iv, 0.037 MBq, total radioactivity
Outline: (§1)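 Female C57 mice bore subcutaneous right-flank tumours from 1×10^6 B16/F1 cells (~0.2 g at 10 days). Radiopeptide, 0.037 MBq in pH 7.4 saline, went in via tail vein. Groups of 4 were killed at 0.5, 2, 4 and 24 h; tumours and organs were weighed and gamma-counted. Blood was taken as 6.5% body weight. Blockade: co-injected 10 µg (6.1 nmol) unlabeled NDP-MSH, 2 h. Results as %ID/g or %ID, mean ± SD, n=4.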

[4] = tested on: B16/F1 melanoma-bearing C57 mice; assay: as above; format: in vivo, mouse
Outline: as §1

[5] = tested on: B16/F1 melanoma-bearing C57 mice; assay: Effect of L-lysine co-injection on renal and tumor uptake; format: in vivo, mouse; settings: 2 h post-injection, 15 mg L-lysine
Outline: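 Groups of 4 tumour-bearing C57 mice received 0.037 MBq radiopeptide mixed with 15 mg L-lysine via injection. Mice were killed at 2 h, and tumours and organs were weighed and gamma-counted. Uptake with versus without L-lysine was compared by unpaired Student's t-test, significance p<0.05.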

[6] = tested on: B16/F1 melanoma-bearing C57 mice; assay: Urinary metabolites by radio-HPLC; format: in vivo, mouse; settings: urine at 2 h post-injection of ~3.7 MBq via tail vein
[7] = tested on: B16/F1 melanoma-bearing C57 mice; assay: Melanoma imaging by small animal SPECT/CT; format: in vivo, mouse; settings: 2 h post-injection of 7.4 MBq via tail vein

tissue uptake at 0.5 h ([3]; blood): 15.9 ± 3.97 %ID/g | tissue uptake at 2 h ([3]; blood): 0.44 ± 0.13 %ID/g | tissue uptake at 4 h ([3]; blood): 0.55 ± 0.41 %ID/g | tissue uptake at 24 h ([3]; blood): 0.4 ± 0.21 %ID/g | tissue uptake at 0.5 h ([3]; bone): 1.66 ± 0.1 %ID/g | tissue uptake at 2 h ([3]; bone): 0.46 ± 0.11 %ID/g | tissue uptake at 4 h ([3]; bone): 0.39 ± 0.12 %ID/g | tissue uptake at 24 h ([3]; bone): 0.23 ± 0.09 %ID/g | tissue uptake at 0.5 h ([3]; brain): 0.14 ± 0.04 %ID/g | tissue uptake at 2 h ([3]; brain): 0.03 ± 0.01 %ID/g | tissue uptake at 4 h ([3]; brain): 0.02 ± 0.01 %ID/g | tissue uptake at 24 h ([3]; brain): 0.03 ± 0.01 %ID/g | tissue uptake at 0.5 h ([3]; heart): 1.86 ± 0.21 %ID/g | tissue uptake at 2 h ([3]; heart): 0.29 ± 0.08 %ID/g | tissue uptake at 4 h ([3]; heart): 0.19 ± 0.05 %ID/g | tissue uptake at 24 h ([3]; heart): 0.12 ± 0.02 %ID/g | tissue uptake dose at 0.5 h ([3]; intestines): 1.73 ± 0.17 %ID | tissue uptake dose at 2 h ([3]; intestines): 0.84 ± 0.2 %ID | tissue uptake dose at 4 h ([3]; intestines): 0.72 ± 0.18 %ID | tissue uptake dose at 24 h ([3]; intestines): 0.48 ± 0.13 %ID | tissue uptake at 0.5 h ([3]; kidneys): 145 ± 24.6 %ID/g | tissue uptake at 2 h ([3]; kidneys): 135 ± 23.6 %ID/g | tissue uptake at 4 h ([3]; kidneys): 106 ± 27.7 %ID/g | tissue uptake at 24 h ([3]; kidneys): 46.8 ± 14.8 %ID/g | tissue uptake at 0.5 h ([3]; liver): 2.09 ± 0.04 %ID/g | tissue uptake at 2 h ([3]; liver): 1.62 ± 0.14 %ID/g | tissue uptake at 4 h ([3]; liver): 2.01 ± 0.39 %ID/g | tissue uptake at 24 h ([3]; liver): 1.03 ± 0.1 %ID/g | tissue uptake at 0.5 h ([3]; lung): 4.27 ± 0.27 %ID/g | tissue uptake at 2 h ([3]; lung): 0.51 ± 0.37 %ID/g | tissue uptake at 4 h ([3]; lung): 0.39 ± 0.24 %ID/g | tissue uptake at 24 h ([3]; lung): 0.23 ± 0.04 %ID/g | tissue uptake at 0.5 h ([3]; muscle): 0.8 ± 0.38 %ID/g | tissue uptake at 2 h ([3]; muscle): 0.15 ± 0.05 %ID/g | tissue uptake at 4 h ([3]; muscle): 0.07 ± 0.02 %ID/g | tissue uptake at 24 h ([3]; muscle): 0.52 ± 0.1 %ID/g | tissue uptake at 0.5 h ([3]; pancreas): 0.83 ± 0.4 %ID/g | tissue uptake at 2 h ([3]; pancreas): 0.11 ± 0.04 %ID/g | tissue uptake at 4 h ([3]; pancreas): 0.09 ± 0.05 %ID/g | tissue uptake at 24 h ([3]; pancreas): 0.13 ± 0.07 %ID/g | tissue uptake at 0.5 h ([3]; skin): 3.99 ± 0.42 %ID/g | tissue uptake at 2 h ([3]; skin): 0.5 ± 0.19 %ID/g | tissue uptake at 4 h ([3]; skin): 0.27 ± 0.13 %ID/g | tissue uptake at 24 h ([3]; skin): 1.01 ± 0.31 %ID/g | tissue uptake at 0.5 h ([3]; spleen): 1.04 ± 0.33 %ID/g | tissue uptake at 2 h ([3]; spleen): 0.48 ± 0.2 %ID/g | tissue uptake at 4 h ([3]; spleen): 0.47 ± 0.18 %ID/g | tissue uptake at 24 h ([3]; spleen): 0.19 ± 0.13 %ID/g | tissue uptake at 0.5 h ([3]; stomach): 1.87 ± 0.21 %ID/g | tissue uptake at 2 h ([3]; stomach): 0.67 ± 0.16 %ID/g | tissue uptake at 4 h ([3]; stomach): 0.7 ± 0.23 %ID/g | tissue uptake at 24 h ([3]; stomach): 0.21 ± 0.04 %ID/g | tissue to tissue ratio at 2 h ([3]; tumor / blood): 42.7 | tissue to tissue ratio at 4 h ([3]; tumor / blood): 25.2 | tissue to tissue ratio at 24 h ([3]; tumor / blood): 14.6 | tissue to tissue ratio at 0.5 h ([3]; tumor / kidneys): 0.1 | tissue to tissue ratio at 2 h ([3]; tumor / kidneys): 0.14 | tissue to tissue ratio at 4 h ([3]; tumor / kidneys): 0.13 | tissue to tissue ratio at 24 h ([3]; tumor / kidneys): 0.12 | tissue to tissue ratio at 0.5 h ([3]; tumor / lung): 3.41 | tissue to tissue ratio at 2 h ([3]; tumor / lung): 36.8 | tissue to tissue ratio at 4 h ([3]; tumor / lung): 35.5 | tissue to tissue ratio at 24 h ([3]; tumor / lung): 25.4 | tissue uptake at 0.5 h ([3]; tumor): 14.6 ± 5.31 %ID/g | tissue uptake at 2 h ([3]; tumor): 18.8 ± 5.13 %ID/g | tissue uptake at 4 h ([3]; tumor): 13.8 ± 3.1 %ID/g | tissue uptake at 24 h ([3]; tumor): 5.84 ± 0.5 %ID/g | tissue to tissue ratio at 0.5 h ([3]; tumor/liver): 6.97 | tissue to tissue ratio at 2 h ([3]; tumor/liver): 11.6 | tissue to tissue ratio at 4 h ([3]; tumor/liver): 6.89 | tissue to tissue ratio at 24 h ([3]; tumor/liver): 5.67 | tissue to tissue ratio at 0.5 h ([3]; tumor/muscle): 18.2 | tissue to tissue ratio at 2 h ([3]; tumor/muscle): 125 | tissue to tissue ratio at 4 h ([3]; tumor/muscle): 198 | tissue to tissue ratio at 24 h ([3]; tumor/muscle): 11.2 | dose excreted at 0.5 h ([3]; urine): 28.6 ± 8.85% | dose excreted at 2 h ([3]; urine): 54.8 ± 5.65% | dose excreted at 4 h ([3]; urine): 61.2 ± 5.56% | dose excreted at 24 h ([3]; urine): 82.2 ± 4.69% | Uptake ratio Tumor/Blood ([4]; 0.5 h post-injection): 0.91 | Uptake ratio Tumor/Blood ([4]; 2 h post-injection, NDP blockade): 5.70 | Reduction of renal uptake by L-lysine co-injection ([5]; versus without L-lysine): 55% and 40–50% | Remained intact in the urine [6]: Approximately 70% | Transformed to a more hydrophobic compound in the urine [6]: 30%
Compound: CC(C)[C@H](NC(=O)[C@@H]1CCCN1C(=O)[C@H](CCCNC(=N)N)NC(=O)[C@H](CS)NC(=O)[C@H](Cc1c[nH]c2ccccc12)NC(=O)[C@H](CCCNC(=N)N)NC(=O)[C@@H](Cc1ccccc1)NC(=O)[C@H](Cc1c[nH]cn1)NC(=O)[C@H](CCC(=O)O)NC(=O)[C@H](CS)NC(=O)[C@H](CS)NC(=O)[C@H](CCCCN)NC(=O)[C@@H]1CC(=O)N[C@@H](CCCNC(=N)N)C(=O)N[C@@H]([C@@H](C)O)C(=O)N[C@@H](CC(=O)O)C(=O)N[C@H](Cc2ccc(O)cc2)C(=O)N1)C(N)=O [^99mTc-RTD-Lys-(Arg^11)CCMSH, metal not drawn] (RTD[dY]DKCCEH[dF]RWCRPV-NH2; lactam N-5)
Activity internalized in the cells [1]: Approximately 71% | Activity remained inside the cells (cellular efflux) [2]: 75% | Effect of L-lysine co-injection on tumor uptake ([5]; p>0.05): didn't affect the tumor uptake; also recorded: without affecting their tumor uptake | Visualization of flank B16/F1 melanoma lesions by SPECT/CT [7]: clearly visualized
